Hits are enriched below; roughly 2.3% of the tested compounds scored in any of these assays.
MCL1-BIM inh = disrupts human MCL1 binding to BIM-BH3 peptide | Q07820 | GST-MCL1 / FITC-Bim-BH3 fluorescence polarization | inhibition, % at 10.9 µM | 320,000 compounds, 0.68% hits;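 active means inhibition above the mean inhibition of all tested compounds plus 3 SD, set per campaign, cut at about 40% in these data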;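 further: 0% = DMSO wells and 100% = unlabeled Bim-BH3 peptide control; higher means more loss of mP so more displacement of Bim peptide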
Bim-Mcl-1 = inhibitors of Bim-Mcl-1 interaction, human; inhibition, % at 10 µM; Bead-based flow cytometry, Bim peptide-Mcl-1 binding; 190,000 compounds, 0.1% hits; AID 1009; Q07820; in the data active means inhibition above about 40%;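 further: 0% = no compound tracer wells and 100% = peptide blocker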
Mcl1-Noxa inh = Mcl-1/Noxa interaction inhibition | Q07820 | TR-FRET Mcl-1/Noxa peptide binding, 2 h | inhibition, % at 21.7 µM | 220,000 compounds, 1.5% hits;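 active means compounds that cut the protein-peptide binding signal by more than 50% relative to plate controls in a single-dose test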;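 further: His-tagged Mcl-1 with rhodamine Noxa BH3 peptide and terbium anti-His antibody; 0% = Mcl-1 plus Noxa peptide wells and 100% = peptide-only wells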
Pemphigus Ab inh = inhibitors of pemphigus antibody binding to human desmoglein-3; DSG3-coupled beads, scFv-anti-DSG3-GFP binding, flow cytometry; active compounds read low; binding (percent of control), % at 10 µM; 310,000 compounds, 0.48% hits; AID 588358;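 active means binding more than 3 SD below its plate's average and above zero; inconclusive means below that plate limit but binding exactly zero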;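 further: hits lower antibody fragment binding to DSG3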
Mcl1-Bid inh = disrupts binding of human Mcl-1 to Bid peptide. Q07820. TR-FRET Mcl-1/Bid-Dy647 peptide binding, 1536-well. inhibition, % at 21.7 µM. 220,000 compounds, 0.97% hits. AID 1021;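 active means compounds that cut the binding signal by more than half at the single screening dose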;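 further: His-tagged Mcl-1 with europium anti-His antibody binding Bid BH3 peptide; 0% = Mcl-1 plus peptide wells and 100% = peptide-only wells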
T cell HTS = modulates CD8 T cell binding to vesicles. response (vesicle binding), % at 7 µM. 2C CD8+ T cell-vesicle binding, flow cytometry; active compounds read low. 330,000 compounds, 0.068% hits;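 active means response, share of CD8 T cells binding vesicles, and their 90th percentile fluorescence all below set limits, cut at about 80% in these data, passing the limit was not always enough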;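 further: values below 100% mean blocked vesicle binding to the CD8+ T cells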
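material = purified 2C TCR transgenic mouse naive CD8+ T cells | controls = Unloaded micro-vesicles (low), QL9 vesicles with 0.7% DMSO (high) | detection = cytometric PE anti-B7-1 and Alexa647 anti-CD8 signals after 1% paraformaldehyde fixation | incubation = binding step 1.5 h, 37 °C, antibody labelling 20 min, ice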
Numbers without * were called inactive; i = inactive; u = inconclusive; x = no result shown.

SMILES	MCL1-BIM inh	Bim-Mcl-1	Mcl1-Noxa inh	Pemphigus Ab inh	Mcl1-Bid inh	T cell HTS
C/C(N)=C(/C#N)C(=O)CSc1nc2cc(Cl)ccc2s1	5	-2	53*	96	-13	229
CC(C)CN(C(=O)COC(=O)CCSc1ccc(Cl)cc1)c1c(N)n(Cc2ccccc2)c(=O)[nH]c1=O	x	x	x	95	x	x
CC(C)(C)OC(=O)NCc1ccc(CNC(=O)c2nc[nH]c2C(=O)N2CCc3ccccc3C2)cc1	2	x	x	108	x	i
O=C(Nc1ccc(O)c(-c2nc3ccccc3s2)c1)c1cc(=O)c2ccccc2o1	-5	-7	51*	133	52*	869
Cn1c(CNc2ccc(Cl)cc2)nc2ccccc21	-3	0	-5	100	-40	165
COc1ccccc1NC(=O)Cn1nnc(-c2ccccc2NC(=O)c2ccco2)n1	-4	-4	-145	115	-31	294
O=C(COn1nnc2ccc(Cl)cc21)NC12CC3CC(CC(C3)C1)C2	0	-2	15	86*	2	200
O=C1OC2(c3ccccc31)c1cc(I)c(O)c(I)c1Oc1c2cc(I)c(O)c1I	87*	x	x	x	x	i
COc1ccc(-c2nn(-c3ccccc3)cc2/C=C(/C#N)C(N)=O)cc1[N+](=O)[O-]	9	-1	28	100	65*	254
Cc1cccc(OCc2nc(C#N)c(NCc3ccc4c(c3)OCO4)o2)c1	-5	0	8	104	83*	322
O=C(O)c1ccc2c(c1)-c1cc(C(=O)O)ccc1S2(=O)=O	-3	x	x	100	x	335
COc1cc(NS(=O)(=O)c2ccc(NC(=S)NC(=O)c3sc4ccccc4c3Cl)cc2)nc(OC)n1	8	-4	69*	115	66*	397
CCOc1ccc2oc(C(=O)N3CCN(c4ccccc4OCC)CC3)c(C)c2c1	3	x	x	97	x	171
CCn1cc(/C=C/C(=O)Nc2ccn(Cc3c(F)c(F)cc(F)c3F)n2)cn1	11	-8	54*	104	7	204
O=[N+]([O-])c1cccnc1Sc1ccc(F)cc1	0	x	x	102	x	i
O=C(CCCCCN1C(=O)c2cccc3cccc(c23)C1=O)NCCO	0	0	13	73*	-21	144
COc1ccc(N2CCN(C(=O)COCc3cc(-c4ccc5c(c4)OCO5)on3)CC2)cc1	-2	x	x	71*	x	254
COC(=O)CNC(=O)C1Nc2ccccc2C2C=CCC12 (centres undefined)	22	x	x	96	x	781
CN(Cc1cc2ccccc2[nH]c1=O)S(C)(=O)=O	-6	-2	8	54*	-33	310
Cc1ccc(NC2Sc3ccccc3NC2=O)cc1 (centres undefined)	-12	-5	56*	90	-32	236
Oc1c(C(Nc2ccccn2)c2ccccn2)ccc2cccnc12 (centres undefined)	7	0	-44	71	-146	116
c1ccc(COc2ccc(OCCN3CCCC3)cc2)cc1	4	0	-18	101	-43	332
O=C(Nc1cc(Cl)ccc1Cl)c1ccc(OC(=O)c2ccco2)cc1	2	-3	11	65*	-4	190
CN(C)S(=O)(=O)Oc1cc(Cl)ccc1C(=O)Nc1ccc(F)cc1F	1	1	21	104	-6	146
CC1CCN(CCCCOc2ccc([N+](=O)[O-])cc2)CC1	-3	-3	9	97	10	327
SMILES	MCL1-BIM inh	Bim-Mcl-1	Mcl1-Noxa inh	Pemphigus Ab inh	Mcl1-Bid inh	T cell HTS
O=C(N=Nc1c(O)[nH]c2ccccc12)c1cc(NS(=O)(=O)c2cccs2)cc(NS(=O)(=O)c2cccs2)c1	1	3	57*	107	-33	226
CCOC(=O)C1=C(N)N(c2ccccc2Oc2ccccc2)C(=O)C1	3	0	2	122	-122	263
CNc1ccc(C(=O)OCC(=O)NC(=O)NC2CCCC2)cc1[N+](=O)[O-]	x	x	x	108	x	601
O=C(Nc1ccc2c(c1)OCCO2)NC1(C(F)(F)F)Oc2ccccc2O1	7	-1	25	99	69*	432
COc1ccc(C(O)c2coc3ccc(O)c(CN(C)C)c23)cc1 (centres undefined)	-1	-2	-32	95	-40	6.9*
O=C1/C(=C\c2ccc(O)cc2)SC(=S)N1c1cccnc1	12	0	73*	88	6	413
